Data from ChEMBL document CHEMBL1212832, “Antiprotozoal steroidal saponins from the marine sponge Pandaros acanthifolium” (J Nat Prod, 2010).
Activity calls are given as the source filed them. The calls are words filed in the database; no cut-off is given here.

Columns and labels:
[1] = target: T1, 3-oxoacyl-acyl-carrier protein reductase (Plasmodium falciparum) (UniProt Q965D6); test: Inhibition of Plasmodium falciparum recombinant FabG at 20 ug/mL by spectrophotometric analysis
T1 sequence (whole entry): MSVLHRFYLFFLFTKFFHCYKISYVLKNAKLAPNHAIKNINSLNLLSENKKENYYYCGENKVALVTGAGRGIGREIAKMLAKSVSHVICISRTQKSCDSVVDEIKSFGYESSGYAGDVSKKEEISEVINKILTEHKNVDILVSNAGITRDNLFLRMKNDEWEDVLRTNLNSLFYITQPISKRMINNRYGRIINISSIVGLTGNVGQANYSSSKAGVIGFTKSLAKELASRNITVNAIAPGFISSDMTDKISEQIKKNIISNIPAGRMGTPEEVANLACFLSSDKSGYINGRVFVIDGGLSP

[2] = Inhibition of Plasmodium falciparum recombinant FabI at 20 ug/mL by spectrophotometric analysis
[3] = target: T2, Fatty acid synthase (Plasmodium falciparum) (UniProt Q965D7); test: Inhibition of Plasmodium falciparum recombinant FabZ at 20 ug/mL by spectrophotometric analysis
T2 sequence (whole entry): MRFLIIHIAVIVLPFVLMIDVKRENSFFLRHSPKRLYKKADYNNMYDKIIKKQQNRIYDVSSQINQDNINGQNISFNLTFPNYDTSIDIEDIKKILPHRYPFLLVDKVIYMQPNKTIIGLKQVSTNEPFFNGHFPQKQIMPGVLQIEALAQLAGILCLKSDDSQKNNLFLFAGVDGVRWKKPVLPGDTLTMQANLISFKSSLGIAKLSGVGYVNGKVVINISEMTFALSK

Trypanosoma cruzi = test: Trypanocidal activity against trypomastigote form of Trypanosoma cruzi Tulahuen infected in rat L6 cells after 96 hrs; type: functional, organism-based; settings: L6, 96 h
Method in brief: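 L6 cells seeded at 2000 per well in RPMI 1640 with 10% FBS, 2 mM L-glutamine; after 24 h, 5000 trypomastigotes of the LacZ-expressing C2C4 line added. After 48 h, medium replaced with seven 3-fold dilutions (90–0.12 µg/mL) for 96 h.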

L6 = test: Cytotoxicity against rat L6 cells after 72 hrs by Alamar blue assay; type: cell-based; settings: l6, 72 h
Method in brief: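 4 × 10^4 L6 cells per well in RPMI 1640 with 10% FBS and L-glutamine, exposed 72 h to seven 3-fold dilutions (90–0.12 µg/mL). Resazurin (Alamar Blue) added for 2 h, fluorescence read at ex 536/em 588 nm.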

Leishmania donovani = test: Antileishmanial activity against Leishmania donovani (MHOM/ET/67/L82) amastigotes after 72 hrs; type: functional, organism-based; settings: MHOM/ET/67/L82, 72 h
Plasmodium falciparum = test: Antimalarial activity against chloroquine and pyrimethamine-resistant Plasmodium falciparum K1 assessed as inhibition of [3H]hypoxanthine incorporation after 48 hrs by scintillation counting; type: functional, organism-based
Method in brief: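 K1 strain (chloroquine- and pyrimethamine-resistant) cultured in RPMI 1640 with 5% Albumax II, 0.2% w/v glucose, 0.03% L-glutamine. Two-fold dilution series from DMSO stocks, final DMSO ≤0.25%. 48 h at 37 °C, then 0.1 µCi [3H]-hypoxanthine added and incubated 24 h more. Freeze-stopped at -80 °C, harvested onto glass fiber filters, scintillation counted. IC50 calculated. Chloroquine as standard.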

[4] = test system: Trypanosoma brucei rhodesiense; test: Trypanocidal activity against Trypanosoma brucei rhodesiense STIB 900 after 72 hrs; type: functional, organism-based; settings: STIB 900, 72 h
Method in brief: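 Bloodstream forms (10^4 per well) in MEM with 25 mM HEPES, extra glucose, non-essential amino acids, 2-mercaptoethanol, pyruvate and 15% heat-inactivated horse serum; seven 3-fold dilutions from 90 to 0.12 µg/mL, 72 h at 37 °C, 5% CO2. Resazurin added for 2–4 h, fluorescence at ex 536/em 588 nm; melarsoprol as standard.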

SMILES	Activity [1]	Activity [2]	Activity [3]	IC50 (Trypanosoma cruzi)	Activity (L6)	IC50 (Leishmania donovani)	IC50 (Plasmodium falciparum)	IC50 [4]
CC[C@@H](C(=O)C[C@@H](C)C1=C(O)C(=O)[C@@H]2[C@@H]3CC[C@H]4C[C@@H](O[C@@H]5O[C@H](C(=O)O)[C@@H](O)[C@H](O)[C@H]5O)CC[C@]4(C)[C@H]3CC[C@]12C)C(C)C	inactive	inactive	inactive					
O=C(Cn1ccnc1[N+](=O)[O-])NCc1ccccc1 [BENZNIDAZOLE]				2.64 µM				
CC[C@@H](C(=O)C[C@@H](C)C1=C(O)C(=O)[C@@H]2[C@@H]3CC[C@H]4C[C@@H](O[C@@H]5O[C@H](C(=O)OC)[C@@H](O)[C@H](O)[C@H]5O[C@@H]5O[C@H](CO)[C@@H](O)[C@H](O)[C@H]5O)CC[C@]4(C)[C@H]3CC[C@]12C)C(C)C [METHYL ESTER PANDAROSIDE A]	inactive	inactive	inactive	> 120 µM	> 120 µM	66.3 µM	> 25 µM	114 µM
COC(=O)[C@H]1O[C@@H](O[C@H]2CC[C@@]3(C)[C@@H](CC[C@H]4[C@H]5C(=O)C(O)=C([C@H](C)CC(=O)CC(C)C)[C@@]5(C)CC[C@@H]43)C2)[C@H](O[C@@H]2O[C@H](CO)[C@@H](O)[C@H](O)[C@H]2O)[C@@H](O)[C@@H]1O [METHYL ESTER PANDAROSIDE C]	inactive	inactive	inactive	100 µM	> 120 µM	44.2 µM	> 25 µM	61.4 µM
COC(=O)[C@H]1O[C@@H](O[C@H]2CC[C@@]3(C)[C@@H](CC[C@H]4[C@H]5C(=O)C(O)=C([C@H](C)CC(=O)CC(C)C)[C@@]5(C)CC[C@@H]43)C2)[C@H](O)[C@@H](O)[C@@H]1O [METHYL ESTER PANDAROSIDE D]	inactive	inactive	inactive	21.6 µM	106 µM	13.7 µM	5.1 µM	40.4 µM
C=C(C(=O)C[C@@H](C)C1=C(O)C(=O)[C@@H]2C3=C(CC[C@]12C)[C@@]1(C)CC[C@H](O[C@@H]2O[C@H](C(=O)OC)[C@@H](O)[C@H](O[C@@H]4OC[C@@H](O)[C@H](O)[C@H]4O)[C@H]2O)C[C@@H]1CC3)C(C)C [METHYL ESTER PANDAROSIDE E]	inactive	inactive	inactive	61.9 µM	76.9 µM	41.3 µM	5.9 µM	14.3 µM
COC(=O)[C@H]1O[C@@H](O[C@H]2CC[C@]3(C)C4=C(CC[C@H]3C2)[C@H]2C(=O)C(O)=C([C@H](C)CC(=O)[C@H](C)C(C)C)[C@@]2(C)CC4)[C@H](O)[C@@H](O[C@@H]2OC[C@@H](O)[C@H](O)[C@H]2O)[C@@H]1O [METHYL ESTER PANDAROSIDE F]	inactive	inactive	inactive	25.1 µM	42.1 µM	26.8 µM	9.9 µM	54.4 µM
CC[C@@H](C(=O)C[C@@H](C)C1=C(O)C(=O)[C@@H]2[C@@H]3CC[C@H]4C[C@@H](O[C@@H]5O[C@H](C(=O)OC)[C@@H](O)[C@H](O[C@@H]6OC[C@@H](O)[C@H](O)[C@H]6O)[C@H]5O)CC[C@]4(C)[C@H]3CC[C@]12C)C(C)C [METHYL ESTER PANDAROSIDE H]	inactive	inactive	inactive	36.1 µM	43.3 µM	16.5 µM	10.2 µM	19.9 µM
CC[C@@H](C(=O)C[C@@H](C)C1=C(O)C(=O)[C@@H]2[C@@H]3CC[C@H]4C[C@@H](O[C@@H]5O[C@H](C(=O)OC)[C@@H](O[C@H]6O[C@H](C)[C@@H](O)[C@H](O)[C@@H]6O)[C@H](O)[C@H]5O)CC[C@]4(C)[C@H]3CC[C@]12C)C(C)C [METHYL ESTER PANDAROSIDE I]	inactive	inactive	inactive	21.7 µM	59.6 µM	28.7 µM	13 µM	27.2 µM
CC[C@@H](C(=O)C[C@@H](C)C1=C(O)C(=O)[C@@H]2[C@@H]3CC[C@H]4C[C@@H](O[C@@H]5O[C@H](C(=O)O)[C@@H](O)[C@H](O)[C@H]5O[C@@H]5O[C@H](CO)[C@@H](O)[C@H](O)[C@H]5O)CC[C@]4(C)[C@H]3CC[C@]12C)C(C)C [PANDAROSIDE A]	inactive	inactive	inactive	52.2 µM	48.9 µM	19.7 µM	17.6 µM	9.1 µM
CC(C)CC(=O)C[C@@H](C)C1=C(O)C(=O)[C@@H]2[C@@H]3CC[C@H]4C[C@@H](O[C@@H]5O[C@H](C(=O)O)[C@@H](O)[C@H](O)[C@H]5O[C@@H]5O[C@H](CO)[C@@H](O)[C@H](O)[C@H]5O)CC[C@]4(C)[C@H]3CC[C@]12C [PANDAROSIDE C]	inactive	inactive	inactive	> 120 µM	> 120 µM	> 120 µM	> 25 µM	66.4 µM
CC(C)CC(=O)C[C@@H](C)C1=C(O)C(=O)[C@@H]2[C@@H]3CC[C@H]4C[C@@H](O[C@@H]5O[C@H](C(=O)O)[C@@H](O)[C@H](O)[C@H]5O)CC[C@]4(C)[C@H]3CC[C@]12C [PANDAROSIDE D]	inactive	inactive	inactive	80.8 µM	96.6 µM	31 µM	13.5 µM	15.3 µM
C=C(C(=O)C[C@@H](C)C1=C(O)C(=O)[C@@H]2C3=C(CC[C@]12C)[C@@]1(C)CC[C@H](O[C@@H]2O[C@H](C(=O)O)[C@@H](O)[C@H](O[C@@H]4OC[C@@H](O)[C@H](O)[C@H]4O)[C@H]2O)C[C@@H]1CC3)C(C)C [PANDAROSIDE E]	inactive	inactive	inactive	71.6 µM	40.9 µM	15.9 µM	13.8 µM	9.4 µM
CC(C)[C@@H](C)C(=O)C[C@@H](C)C1=C(O)C(=O)[C@@H]2C3=C(CC[C@]12C)[C@@]1(C)CC[C@H](O[C@@H]2O[C@H](C(=O)O)[C@@H](O)[C@H](O[C@@H]4OC[C@@H](O)[C@H](O)[C@H]4O)[C@H]2O)C[C@@H]1CC3 [PANDAROSIDE F]	inactive	inactive	inactive	20.3 µM	10.8 µM	4.3 µM	5.7 µM	2.4 µM
CC[C@@H](C(=O)C[C@@H](C)C1=C(O)C(=O)[C@@H]2C3=CC[C@H]4C[C@@H](O[C@@H]5O[C@H](C(=O)O)[C@@H](O)[C@H](O[C@@H]6OC[C@@H](O)[C@H](O)[C@H]6O)[C@H]5O)CC[C@]4(C)[C@H]3CC[C@]12C)C(C)C [PANDAROSIDE G]	inactive	inactive	inactive	9.7 µM	5.4 µM	1.3 µM	2.5 µM	0.8 µM
COc1cc([C@@H]2c3cc4c(cc3[C@H](O)[C@H]3COC(=O)[C@H]23)OCO4)cc(OC)c1OC [PODOFILOX]					0.012 µM			
